Measurements published in PubChem BioAssay.
The source made the active and inactive calls.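 How the source made its calls, unless noted: active means viability at or below 10% of carrier control in both of two separate runs; inconclusive means viability at or below 10% in only one of the two runs; inactive means the rest.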

Legend:
[1] = SK-BR-3 cell growth inhibitors, pilot screen, 24 h, human (AID 572); conditions: SK-BR-3 viability, CellTiter-Glo luminescence, at 10 µM, stronger effect = lower value;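 further: compound exposure lasted between 18 and 24 h rather than exactly 24 h; 100% = carrier-treated control wells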
[2] = HUVEC growth inhibition – cell-based, human, primary screen (AID 575;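 active means viability at or below 30% in both replicate assays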;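 further: 100% = median of untreated cell wells with 0.1% DMSO on each plate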); conditions: HUVEC proliferation, CellTiter-Glo luminescence, 72 h; at 10 µM; stronger effect = lower value
In short: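 Test system: primary human umbilical vein endothelial cells. Quantity: 1250 cells/well. Compound: single 10 µM dose, 0.1% DMSO, from 5x medium stock. Timing: 72 h treatment at 37 °C. Detection: ATP-based CellTiter-Glo luminescent read. Benchmarks: vehicle and MePR control wells. Format: 384-well plates coated with collagen.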

[3] = growth inhibitors of H69AR lung tumor, primary screen, human, duplicate replicates (AID 580;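 active means viability at or under a set limit in both replicates, limit being median viability minus 3 SD, cut at about 48% in these data, passing the limit was not always enough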;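 further: 100% = mean luminescence of untreated wells and 0% = no signal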); conditions: H69AR lung tumor cells viability, ATP luminescence, 72 h; at 10 µM; stronger effect = lower value
[4] = reversal of MRP1-mediated doxorubicin resistance, pilot screen, H69AR cells, doxorubicin co-treatment (AID 601;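 active means viability loss from added drug above about 55%, and viability with drug at most 40%, in both replicates, limit read from the data, passing the limit was not always enough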); conditions: CellTiter-Glo, 72 h, at 10 µM; for differential viability (reversal): stronger effect = higher value
[5] = 384-well plate pilot, post-Golgi transport modulator project, inhibition of yeast transport mutant growth (AID 636; in the data active means inhibition above about 31%); conditions: absorbance 615 nm, about 18 h, stronger effect = higher value
[6] = growth suppression of yeast trafficking mutant, preliminary HTS, modulators of trafficking downstream of Golgi apparatus project, 1536-format plate, OD 615 nm (AID 637; in the data active means inhibition above about 30%); conditions: yeast transport mutant growth, absorbance 615 nm, 18 h; stronger effect = higher value
[7] = H69AR cells + 2 uM doxorubicin, measured here: viability with 2 uM doxorubicin, stronger effect = lower value
[8] = H69AR cells, compound alone cytotoxicity

Row | Compound | viability [1] | viability [2] | viability [3] | differential viability (reversal) ([4]; H69AR cells + 2 uM doxorubicin) | viability [4, 7] [%] | viability [4, 8] [%] | inhibition [5] | inhibition [6]
1 | CCOC(=O)c1cc(C(C)(C)C)oc1CN | 118% (inactive) | 96.1% (inactive) | 90.8% (inactive) | -1.73% (inactive) | 92.5 | 90.8 | -7.12% (inactive) | 9.35% (inactive)
2 | CCN(CC)c1nc(N(CC)CC)[nH]c(=O)n1 | 112% (inactive) | 110% (inactive) | 94.7% (inactive) | 2.19% (inactive) | 92.6 | 94.7 | -4.94% (inactive) | 6.72% (inactive)
3 | COC(=O)CSc1nnc(-c2cccs2)n1-c1ccc(Cl)cc1 | 88% (inactive) | 93.8% (inactive) | 89.8% (inactive) | 6.75% (inactive) | 83.1 | 89.8 | -8.49% (inactive) | -4.68% (inactive)
4 | CN(C)CCOC(=O)C(c1ccccc1)C1(O)CCCC1 (configuration not stated) | 127% (inactive) | 92.9% (inactive) | 102% (inactive) | 4.65% (inactive) | 97 | 102 | -1.43% (inactive) | 2.33% (inactive)
5 | CCOc1nc(-c2ccncc2)nc2ccccc12 | 100% (inactive) | 93.7% (inactive) | 92.6% (inactive) | 0.47% (inactive) | 92.1 | 92.6 | -7.4% (inactive) | 9.35% (inactive)
6 | O=C(CSc1nnc(-c2ccc(Br)cc2)n1C1CCCCC1)N1CCCC1 | 64% (inactive) | 113% (inactive) | 80.2% (inactive) | -6.92% (inactive) | 87.1 | 80.2 | -6.58% (inactive) | -2% (inactive)
7 | O=S(=O)(NC1CCCCC1NS(=O)(=O)c1ccc(F)cc1)c1ccc(F)cc1 (configuration not stated) | 106% (inactive) | 91.2% (inactive) | 94.1% (inactive) | -1.67% (inactive) | 95.8 | 94.1 | -4.68% (inactive) | 6.07% (inactive)
8 | c1ccc2c(-c3nc(-c4ccncc4)no3)cccc2c1 | 56% (inactive) | 86.4% (inactive) | 102% (inactive) | 5.25% (inactive) | 96.3 | 102 | -5.89% (inactive) | 10.6% (inactive)
9 | O=C(NC1CCCCC1)c1nc2c(nnn2Cc2ccccc2Cl)c(=O)[nH]1 | 77% (inactive) | 104% (inactive) | 110% (inactive) | 12% (inactive) | 98.4 | 110 | -6.58% (inactive) | -7.58% (inactive)
10 | COc1cccc(/C=N/n2c(-c3ccco3)nc3ccccc3c2=O)c1 | 71% (inactive) | 105% (inactive) | 73.2% (inactive) | -12.3% (inactive) | 85.4 | 73.2 | -6.76% (inactive) | 2.36% (inactive)
11 | CC(=O)Nc1c(O)n(C)c2ccccc12 | 65% (inactive) | 103% (inactive) | 96.3% (inactive) | -14.5% (inactive) | 111 | 96.3 | -5.75% (inactive) | 4.55% (inactive)
12 | COC(=O)Cn1c(CCS(=O)(=O)c2ccc(C)cc2)nc2ccccc21 | 99% (inactive) | 96.5% (inactive) | 76.4% (inactive) | 6.58% (inactive) | 69.8 | 76.4 | -0.91% (inactive) | -1.64% (inactive)
13 | Cc1cccc(N(CC(=O)Nc2ccc(CC#N)cc2)S(C)(=O)=O)c1 | 108% (inactive) | 105% (inactive) | 97% (inactive) | 10.8% (inactive) | 86.2 | 97 | -10.8% (inactive) | 2.74% (inactive)
14 | Cc1oncc1C(=O)Nc1ccc(C(F)(F)F)cc1 | 87% (inactive) | 69.8% (inactive) | 97.2% (inactive) | 9.38% (inactive) | 87.8 | 97.2 | -1.69% (inactive) | -0.83% (inactive)
15 | CCOCCCN(Cc1cc2cc(C)cc(C)c2[nH]c1=O)C(=O)N(CC)CC | 58% (inactive) | 116% (inactive) | 82% (inactive) | -2.52% (inactive) | 84.5 | 82 | 0.93% (inactive) | 10% (inactive)
16 | C1COC(NC(C2CC2)C2CC2)=N1 | 94% (inactive) | 77.3% (inactive) | 84.9% (inactive) | 5.27% (inactive) | 79.6 | 84.9 | -1.3% (inactive) | -5.17% (inactive)
17 | COc1ccc(C(NC(C)=O)c2ccc3cccnc3c2O)c(OC)c1 (configuration not stated) | 65% (inactive) | 3.65% (active) | 23% (active) | -22.1% (inactive) | 45.1 | 23 | -6.4% (inactive) | 1.09% (inactive)
18 | Nc1ccc(S(=O)(=O)c2cccc(N)c2)cc1 | 62% (inactive) | 100% (inactive) | 96.2% (inactive) | 11.8% (inactive) | 84.4 | 96.2 | -9.18% (inactive) | 1.64% (inactive)
19 | CC(=O)N=c1sc(S(N)(=O)=O)nn1C | 84% (inactive) | 77.6% (inactive) | 93.9% (inactive) | 21.1% (inactive) | 72.8 | 93.9 | 0.39% (inactive) | 3.17% (inactive)
